Reference: ChEMBL document CHEMBL1134395, “Angular methoxy-substituted furo- and pyranoquinolinones as blockers of the voltage-gated potassium channel Kv1.3” (J Med Chem, 2001)
Where “and” joins values, the source holds several entries; their conditions need not be identical. Identical values can stand only once.

Tests used:
[1] = system: N1E-115; assay type: functional, Mus musculus; conditions: at 50 µM
[2] = system: N1E-115; assay type: functional, Mus musculus; conditions: at 50 µM; remark: listed apart in the source
[3] = biological target: Potassium voltage-gated channel subfamily A member 3 (Mus musculus) (UniProt P16390); assay: Blockade of peak steady-state K+ currents of voltage-gated potassium channel subunit Kv1.3 expressed in mouse fibroblasts L929 at 50 uM; assay type: functional
How it was run: (§1)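 Whole-cell patch clamp at room temperature on L929 fibroblasts stably transfected with mKv1.3, grown in DMEM with 10% FCS and 300 µg/mL G418. Bath: 160 mM NaCl, 4.5 KCl, 2.0 CaCl2, 1.0 MgCl2, 5 HEPES, pH 7.4, with 5% DMSO. Pipette: 120 KF, 20 KCl, 10 HEPES, 10 EGTA, pH 7.2. Holding −80 mV, 200 ms pulses to 40 mV; peak steady-state current normalized to control bath; mean of ≥3 cells.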

[4] = biological target: T1, Potassium voltage-gated channel subfamily A member 3 (Mus musculus, UniProt P16390); assay: Blockade of peak steady-state K+ currents of voltage-gated potassium channel subunit Kv1.3 in mouse fibroblasts L929 at 50 uM; assay type: functional; conditions: in the assay text read “at different concentrations” for “at 50 uM”
How it was run: as §1

[5] = system: N1E-115; assay: Blockade of peak steady-state Na+ currents of neuroblastoma cells N1E-115 at 100 uM; assay type: functional, Mus musculus
How it was run: (§2)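 Same N1E-115 whole-cell recordings and solutions (holding −80 mV, room temperature, 5% DMSO). Peak Na+ current is taken at pulses to 0 mV and normalized to the current in control bathing medium. Reported as mean of at least three experiments.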

[6] = biological target: T1, Potassium voltage-gated channel subfamily A member 3; assay: Inhibition of voltage-gated potassium channel subunit Kv1.3 expressed in L929 cells; assay type: functional, cell-based
How it was run: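 Whole-cell patch clamp on mKv1.3-transfected L929 cells. Holding −80 mV, 200 ms steps to 40 mV; room temperature, bath with 5% DMSO. Peak K+ block is measured at several concentrations, and a modified Hill equation is fitted to give the half-blocking concentration, reported ± SEM.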

[7] = biological target: Potassium voltage-gated channel subfamily A member 3 (Mus musculus) (UniProt P16390); assay: Blockade of peak steady-state K+ currents of Kv1.3 channels in mouse fibroblasts L929 at 25 uM; assay type: functional
How it was run: as §1

[8] = system: N1E-115; assay: Inhibition of N1E-115 cells Kv channels; assay type: functional, cell-based; conditions: Mus musculus
How it was run: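 Whole-cell patch clamp on N1E-115 cells. Holding −80 mV, steps to 40 mV; room temperature, bath with 5% DMSO. Peak K+ block is measured at several concentrations, and a modified Hill equation is fitted to give the half-blocking concentration, reported ± SEM.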

[9] = biological target: Potassium voltage-gated channel subfamily A member 3 (Mus musculus) (UniProt P16390); conditions: at 50 µM
[10] = system: N1E-115; assay: Blockade of peak steady-state Na+ currents of neuroblastoma cells N1E-115 at 50 uM; assay type: functional, Mus musculus
How it was run: as §2

[11] = system: N1E-115; assay: Blockade of peak steady-state Na+ currents of neuroblastoma cells N1E-115 at 25 uM; assay type: functional, Mus musculus
How it was run: as §2

[12] = biological target: Potassium voltage-gated channel subfamily A member 3 (Mus musculus) (UniProt P16390); assay: Blockade of peak steady-state K+ currents of Kv1.3 channels in mice fibroblasts L929 at 50 uM; assay type: functional
How it was run: as §1

[13] = system: N1E-115; assay: Blockade of peak steady-state K+ currents of neuroblastoma cells N1E-115 at 25 uM; assay type: functional, Mus musculus
How it was run: (§3)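 Whole-cell patch clamp at room temperature on N1E-115 neuroblastoma cells, grown in DMEM with 10% FCS. Bath: 125 mM NaCl, 5.5 KCl, 1.5 CaCl2, 2.0 MgCl2, 25 glucose, 5 HEPES, pH 7.4, with 5% DMSO. Pipette: 120 KF, 10 KCl, 10 NaCl, 10 HEPES, 10 EGTA, pH 7.2. Holding −80 mV, 100 ms pulses to 40 mV; peak steady-state K+ current normalized to control bath; mean of ≥3 cells.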

[14] = biological target: Potassium voltage-gated channel subfamily A member 3 (Mus musculus) (UniProt P16390); assay: Blockade of peak steady-state K+ currents of Kv1.3 channels in mice fibroblasts L929 at 25 uM; assay type: functional
How it was run: as §1

[15] = system: N1E-115; assay: Blockade of peak steady-state K+ currents of neuroblastoma cells N1E-115 at 100 uM; assay type: functional, Mus musculus
How it was run: as §3

Chain of Potassium voltage-gated channel subfamily A member 3 (Mus musculus) (P16390 whole entry): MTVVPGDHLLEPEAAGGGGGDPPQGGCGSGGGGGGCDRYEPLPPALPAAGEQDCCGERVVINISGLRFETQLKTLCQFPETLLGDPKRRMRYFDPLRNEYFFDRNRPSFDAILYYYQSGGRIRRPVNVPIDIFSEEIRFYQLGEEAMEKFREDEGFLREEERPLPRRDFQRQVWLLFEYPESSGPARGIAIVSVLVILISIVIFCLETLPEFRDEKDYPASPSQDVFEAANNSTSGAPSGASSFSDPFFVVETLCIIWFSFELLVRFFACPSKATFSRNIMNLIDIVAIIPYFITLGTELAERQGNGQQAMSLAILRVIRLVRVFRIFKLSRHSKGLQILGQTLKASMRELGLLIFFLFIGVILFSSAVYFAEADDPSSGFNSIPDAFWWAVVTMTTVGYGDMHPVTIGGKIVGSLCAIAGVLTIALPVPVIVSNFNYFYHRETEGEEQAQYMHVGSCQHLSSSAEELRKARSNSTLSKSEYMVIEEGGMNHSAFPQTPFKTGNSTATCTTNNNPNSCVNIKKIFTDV
T1 sequence (P16390 whole entry): as above

Row | Compound | BK [1] | BNa [2] [%] | BK [9] [%] | further results
1 | CC1(C)Oc2nc3ccc(Br)cc3c(O)c2CC1Br (configuration not stated) | 32% | 1 |  | BK [3]: 35%
2 | COc1ccc(CCCN2CCC(COC(c3ccccc3)c3ccccc3)CC2)cc1 |  |  |  | IC50 [4]: 0.28 µM
3 | Cn1c2c(c(=O)c3cc(O)ccc31)CC(O)C(C)(C)O2 (configuration not stated) | 0% |  |  | BNa [5]: 3%
4 | CC1(C)CCc2c(O)nc3ccc([N+](=O)[O-])cc3c2O1 | 23% | 8 |  | 
5 | COc1ccc2c(c1)c1c(c(=O)n2C)CCC(C)(C)O1 | 39% and 52% |  | 83 | IC50 [6]: 18 µM; BK [7]: 57%; IC50 [8]: 42 µM; BNa [10]: 4%; BNa [11]: 3%
6 | COc1ccc2c(c1)c(=O)c1c(n2C)OC(C(C)(C)O)C1 (configuration not stated) | 0% |  |  | BK [7]: 1%; BNa [11]: 0%
7 | COc1ccc2c(c1)c1c(c(=O)n2C)C=CC(C)(C)O1 | 64% | 12 |  | BK [12]: 93%; IC50 [8]: 31 µM; BK [13]: 44%; IC50 [4]: 10 µM; BK [14]: 88%; BNa [11]: 1%
8 | Cn1c2c(c(=O)c3cc(O)ccc31)CC(C(C)(C)O)O2 (configuration not stated) | 7% |  |  | BNa [5]: 13%
9 | Cn1c(=O)c2c(c3cc([N+](=O)[O-])ccc31)OC(C(C)(C)O)C2 (configuration not stated) | 4% | 0 |  | 
10 | CC1(C)Oc2nc3ccccc3c(O)c2CC1SS(=O)(=O)O (configuration not stated) |  |  |  | BK [15]: 0%; BNa [5]: 6%
11 | COc1cc2nc3occc3c(OC)c2cc1OC [KOKUSAGININE] | 22% | 0 | 51 | IC50 [8]: 200 µM; IC50 [4]: 49 µM
12 | COc1ccc2c(c1)c(=O)c1cc(C(C)C)oc1n2C | 33% | 1 | 44 | 
13 | Cn1c(=O)c2c(c3ccccc31)OC(C(C)(C)O)C2 (configuration not stated) | 4% |  |  | BK [7]: 3%; BNa [11]: 0%
14 | CC1(C)Oc2nc3ccccc3c(O)c2CC1O (configuration not stated) | 0% |  |  | BNa [5]: 0%
15 | CC1(C)CCc2c(O)nc3ccccc3c2O1 | 37% | 3 | 15 | 
16 | CC1(C)CCc2c(nc3ccccc3c2O)O1 | 6% | -18 | 7 | 
17 | COc1c2ccccc2nc2occc12 [DICTAMNINE] | 31% | 0 | 23 | 

Row | Compound | BK [1] | BNa [2] [%] | BK [9] [%] | further results
18 | Cn1c(=O)c2c(c3cc([N+](=O)[O-])ccc31)OC(C)(C)CC2 | 14% |  |  | BK [7]: 7%; BNa [11]: 0%
19 | Cn1c(=O)c2c(c3ccccc31)OC(C)(C)CC2 | 65% | 7 | 48 | 
20 | Cn1c2c(c(=O)c3ccccc31)CC(O)C(C)(C)O2 (configuration not stated) | 0% | 0 |  | 
21 | COc1ccc2c(c1)c(=O)c1c(n2C)OC(C)(C)C(O)C1 (configuration not stated) | 6% | 3 |  | 
22 | CCCCC/N=c1\ccn(Cc2ccccc2)c2ccccc12 [CP-339818] |  |  |  | IC50 [4]: 0.23 µM
23 | COc1ccc2c3c(c(=O)n(C)c2c1OC)C=CC(C)(C)O3 | 55% | 12 |  | BK [12]: 41%
24 | Cn1c(=O)c2c(c3ccccc31)OC(C)(C)C(O)C2 (configuration not stated) | 15% | 4 |  | BK [7]: 4%
25 | Cn1c2c(c(=O)c3ccccc31)CC(C(C)(C)O)O2 (configuration not stated) | 0% | 0 | 1 | 
26 | COc1ccc2c(OC)c3ccoc3nc2c1OC [SKIMMIANINE] | 20% | 6 | 13 | 
27 | COc1ccc2c(c1)c1oc(C(C)C)c(S(=O)(=O)[O-])c1c(=O)n2C.[Na+] |  |  |  | BK [13]: 0%; BNa [11]: 0%
28 | CC(C)c1cc2c(=O)c3ccccc3n(C)c2o1 | 15% | 0 | 23 | 
29 | COc1ccc2c(c1)c1c(c(=O)n2C)CC(C(C)(C)O)O1 (configuration not stated) | 0% |  |  | BK [7]: 0%; BNa [11]: 0%
30 | COc1ccc2c(c1)c1c(c(=O)n2C)CC(O)C(C)(C)O1 (configuration not stated) | 21% | 2 | 4 | 
31 | COc1ccc2c(c1)c1oc(C(C)C)cc1c(=O)n2C | 57% | 11 | 98 | BK [7]: 98%; IC50 [8]: 38 µM; BK [13]: 32%; IC50 [4]: 5 µM; BNa [11]: 5%
32 | COc1ccc2c(c1)c(=O)c1c(n2C)OC(C)(C)CC1 | 7% | 0 | 10 | 
33 | CC(C)c1cc2c(=O)n(C)c3ccccc3c2o1 | 42% | 11 | 70 | BK [7]: 44%; BK [13]: 25%; BNa [11]: 0%
34 | CC(C)(O)C1Cc2c(O)nc3ccccc3c2O1 (configuration not stated) | 7% | 0 |  | 
